# From ChEMBL document CHEMBL5678798 (Clin Cancer Res, 2009)
# pIC50: −log10 of the molar value. Calls of active or inactive are those of the source. The rule behind the calls is not given here.
# Assays:
# [1] = molecular target: Serine/threonine-protein kinase Nek3 (Homo sapiens) (UniProt P51956); assay: Inhibition of N-terminal 6His-tagged recombinant full length human NEK3 expressed in baculovirus infected Sf21 cells at 3 uM by filter binding assay relative to control
# How it was run: (§1)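 KinaseProfiler panel of 233 kinases: radiometric filter-binding activity assays with compound at 0.3 or 3 µmol/L. Read-out is percent inhibition.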
# [2] = molecular target: Insulin receptor (Mus musculus) (UniProt P15208); details: CD-1, dose 30.0 mg/kg, route po, time 21.0 day
# Chain of Insulin receptor (Mus musculus) (P15208 28-748 limits assumed): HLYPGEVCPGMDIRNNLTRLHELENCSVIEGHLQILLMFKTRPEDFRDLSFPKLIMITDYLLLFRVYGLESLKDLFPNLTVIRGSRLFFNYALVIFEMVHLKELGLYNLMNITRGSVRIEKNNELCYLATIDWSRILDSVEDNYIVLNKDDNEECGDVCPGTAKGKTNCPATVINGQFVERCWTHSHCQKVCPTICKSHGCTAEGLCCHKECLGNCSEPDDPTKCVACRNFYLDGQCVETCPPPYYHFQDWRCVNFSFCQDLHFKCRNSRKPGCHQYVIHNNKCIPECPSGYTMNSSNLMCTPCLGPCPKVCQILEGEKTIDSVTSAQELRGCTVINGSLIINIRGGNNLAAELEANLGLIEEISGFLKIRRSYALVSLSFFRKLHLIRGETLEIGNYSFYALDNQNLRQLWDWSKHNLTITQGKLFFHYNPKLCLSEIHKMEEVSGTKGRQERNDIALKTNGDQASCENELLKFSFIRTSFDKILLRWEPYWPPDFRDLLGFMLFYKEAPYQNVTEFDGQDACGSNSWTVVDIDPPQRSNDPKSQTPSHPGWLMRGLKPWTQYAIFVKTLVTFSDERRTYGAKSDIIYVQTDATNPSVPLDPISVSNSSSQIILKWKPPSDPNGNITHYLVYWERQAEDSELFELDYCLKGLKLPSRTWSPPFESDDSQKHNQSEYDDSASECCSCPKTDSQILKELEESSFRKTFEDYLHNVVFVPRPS
# Chain of Insulin receptor (Mus musculus) (P15208 753-1372 limits assumed): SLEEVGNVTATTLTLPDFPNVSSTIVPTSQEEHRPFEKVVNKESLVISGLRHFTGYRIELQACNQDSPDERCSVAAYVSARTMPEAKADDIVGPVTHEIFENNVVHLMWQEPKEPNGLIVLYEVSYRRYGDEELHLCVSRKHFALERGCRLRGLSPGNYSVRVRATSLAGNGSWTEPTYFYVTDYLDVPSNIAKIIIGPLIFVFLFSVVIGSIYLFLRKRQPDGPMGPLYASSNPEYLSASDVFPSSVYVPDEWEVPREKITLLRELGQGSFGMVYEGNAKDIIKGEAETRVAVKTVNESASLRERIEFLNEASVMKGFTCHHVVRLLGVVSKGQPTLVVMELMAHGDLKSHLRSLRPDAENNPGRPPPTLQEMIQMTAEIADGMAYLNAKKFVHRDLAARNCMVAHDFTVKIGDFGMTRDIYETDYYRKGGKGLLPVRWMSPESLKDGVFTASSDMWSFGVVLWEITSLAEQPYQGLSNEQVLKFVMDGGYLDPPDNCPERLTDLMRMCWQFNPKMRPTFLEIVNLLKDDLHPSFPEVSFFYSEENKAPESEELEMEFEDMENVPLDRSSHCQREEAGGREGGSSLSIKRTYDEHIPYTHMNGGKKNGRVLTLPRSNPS
# [3] = molecular target: Tyrosine-protein kinase Yes (Homo sapiens) (UniProt P07947); assay: Inhibition of N-terminal His6 tagged recombinant full-length human Yes expressed in baculovirus infected Sf21 cells at 0.3 uM by filter binding assay relative to control
# Chain of Tyrosine-protein kinase Yes (Homo sapiens) (P07947 2-543 limits assumed): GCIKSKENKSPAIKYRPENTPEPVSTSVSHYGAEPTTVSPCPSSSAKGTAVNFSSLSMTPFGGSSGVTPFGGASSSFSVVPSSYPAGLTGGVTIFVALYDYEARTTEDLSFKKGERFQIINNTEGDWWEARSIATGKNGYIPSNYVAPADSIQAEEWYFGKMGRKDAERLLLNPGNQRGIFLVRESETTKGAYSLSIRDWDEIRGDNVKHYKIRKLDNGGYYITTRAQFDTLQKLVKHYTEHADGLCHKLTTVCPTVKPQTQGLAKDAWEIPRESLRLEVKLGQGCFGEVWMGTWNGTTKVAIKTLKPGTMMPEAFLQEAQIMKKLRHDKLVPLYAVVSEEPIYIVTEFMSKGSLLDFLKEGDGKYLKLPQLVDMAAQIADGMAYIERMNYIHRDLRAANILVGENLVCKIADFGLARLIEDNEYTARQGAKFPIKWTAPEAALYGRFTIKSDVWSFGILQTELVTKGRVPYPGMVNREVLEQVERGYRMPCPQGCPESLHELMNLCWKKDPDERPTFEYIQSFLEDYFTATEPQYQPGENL
# How it was run: (§2)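 Outsourced single-concentration screen in a commercial panel of 233 protein kinases, run as radiometric filter-binding activity assays. Test agent was tested at 0.3 or 3 µmol/L, as given in each line, from a 10 mmol/L DMSO stock. Activity is expressed as percent inhibition relative to control.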
# [4] = tested on: MDA-MB-468; assay: Antiproliferative activity against human MDA-MB-468 cells assessed as reduction in cell viability after 72 hrs by CellTiter-Glo assay; assay type: functional, cell-based; details: MDA-MB-468, 72 h
# How it was run: (§3)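 Cells seeded in 96-well plates, left overnight at 37°C, then exposed to a range of test concentrations for 72 h. Viability read by CellTiter-Glo luminescence; IC50 from four-parameter curve fit. Lines kept at 37°C, 5% CO2, in recommended growth medium.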
# [5] = molecular target: Death-associated protein kinase 2 (Homo sapiens) (UniProt Q9UIK4); assay: Inhibition of N-terminal GST-tagged recombinant human full length DAPK2 expressed in baculovirus infected Sf21 cells at 0.3 uM by filter binding assay relative to control; how it was run: as §2
# Chain of Death-associated protein kinase 2 (Homo sapiens) (Q9UIK4 whole entry, looked up, the tested form may be a part): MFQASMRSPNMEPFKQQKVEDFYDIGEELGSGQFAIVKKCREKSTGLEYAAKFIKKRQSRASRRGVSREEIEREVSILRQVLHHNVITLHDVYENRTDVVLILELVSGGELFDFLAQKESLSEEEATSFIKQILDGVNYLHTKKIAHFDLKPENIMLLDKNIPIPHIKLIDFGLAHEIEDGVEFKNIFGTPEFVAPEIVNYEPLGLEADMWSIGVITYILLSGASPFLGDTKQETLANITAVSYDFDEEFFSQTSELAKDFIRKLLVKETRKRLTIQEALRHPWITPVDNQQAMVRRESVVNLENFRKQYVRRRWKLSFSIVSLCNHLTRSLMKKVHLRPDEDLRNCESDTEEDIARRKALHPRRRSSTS
# [6] = molecular target: Discoidin domain-containing receptor 2 (Homo sapiens) (UniProt Q16832); assay: Inhibition of N-terminal His6-tagged recombinant human DDR2 (467 to end residues) expressed in baculovirus infected Sf21 cells at 0.3 uM by filter binding assay relative to control
# Chain of Discoidin domain-containing receptor 2 (Homo sapiens) (Q16832 whole entry, the tested form may be a part): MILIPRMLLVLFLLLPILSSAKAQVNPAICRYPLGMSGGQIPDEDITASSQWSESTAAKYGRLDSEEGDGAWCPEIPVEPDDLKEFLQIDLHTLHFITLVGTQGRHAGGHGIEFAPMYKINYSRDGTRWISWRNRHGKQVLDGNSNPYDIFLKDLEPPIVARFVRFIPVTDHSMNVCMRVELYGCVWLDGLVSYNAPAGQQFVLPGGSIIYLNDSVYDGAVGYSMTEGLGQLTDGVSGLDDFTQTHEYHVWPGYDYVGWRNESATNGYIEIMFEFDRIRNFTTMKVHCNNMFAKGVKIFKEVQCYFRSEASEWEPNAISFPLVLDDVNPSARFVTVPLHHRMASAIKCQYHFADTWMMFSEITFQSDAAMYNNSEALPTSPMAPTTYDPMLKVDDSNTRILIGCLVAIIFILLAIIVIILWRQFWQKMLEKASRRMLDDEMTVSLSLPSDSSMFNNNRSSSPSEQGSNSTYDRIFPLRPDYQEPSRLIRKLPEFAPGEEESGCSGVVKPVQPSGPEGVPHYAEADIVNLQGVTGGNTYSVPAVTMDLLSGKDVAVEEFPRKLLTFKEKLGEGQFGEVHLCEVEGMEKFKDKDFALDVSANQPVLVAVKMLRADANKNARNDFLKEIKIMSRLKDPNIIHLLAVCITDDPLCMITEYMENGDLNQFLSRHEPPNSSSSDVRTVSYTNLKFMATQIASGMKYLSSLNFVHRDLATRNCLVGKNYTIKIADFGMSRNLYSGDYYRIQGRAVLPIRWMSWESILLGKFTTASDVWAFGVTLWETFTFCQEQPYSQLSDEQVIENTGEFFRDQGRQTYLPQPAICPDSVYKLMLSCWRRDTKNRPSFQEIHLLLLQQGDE
# [7] = Cytotoxicity against HMEC cells assessed as reduction in cell viability after 72 hrs by CellTiter-Glo assay; assay type: toxicity, cell-based; details: human; how it was run: as §3
# [8] = tested on: MX1; assay: Antiproliferative activity against human MX1 cells assessed as reduction in cell viability after 72 hrs by CellTiter-Glo assay; assay type: functional, cell-based; details: MX1, 72 h; how it was run: as §3
# [9] = molecular target: RAC-alpha serine/threonine-protein kinase (Homo sapiens, UniProt P31749); assay: Inhibition of AKT1 (unknown origin)
# Chain of RAC-alpha serine/threonine-protein kinase (P31749 whole entry): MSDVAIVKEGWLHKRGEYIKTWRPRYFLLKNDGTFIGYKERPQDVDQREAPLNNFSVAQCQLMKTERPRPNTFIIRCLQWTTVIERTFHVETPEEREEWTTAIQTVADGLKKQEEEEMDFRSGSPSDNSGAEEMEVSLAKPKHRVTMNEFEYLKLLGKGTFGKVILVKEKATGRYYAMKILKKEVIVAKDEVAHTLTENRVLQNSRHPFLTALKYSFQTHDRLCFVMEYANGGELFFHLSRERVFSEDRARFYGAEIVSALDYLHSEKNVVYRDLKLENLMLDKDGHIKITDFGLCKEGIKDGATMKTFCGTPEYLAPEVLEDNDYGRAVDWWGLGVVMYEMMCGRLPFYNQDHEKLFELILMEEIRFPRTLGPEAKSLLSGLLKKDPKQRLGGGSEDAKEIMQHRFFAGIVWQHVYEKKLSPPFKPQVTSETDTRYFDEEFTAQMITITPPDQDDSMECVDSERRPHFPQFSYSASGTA
# [10] = molecular target: Tyrosine-protein kinase Fes/Fps (Homo sapiens, UniProt P07332); assay: Inhibition of N-terminal His6-tagged recombinant full length human Fes expressed in baculovirus infected Sf21 cells by filter binding assay
# Chain of Tyrosine-protein kinase Fes/Fps (P07332 whole entry): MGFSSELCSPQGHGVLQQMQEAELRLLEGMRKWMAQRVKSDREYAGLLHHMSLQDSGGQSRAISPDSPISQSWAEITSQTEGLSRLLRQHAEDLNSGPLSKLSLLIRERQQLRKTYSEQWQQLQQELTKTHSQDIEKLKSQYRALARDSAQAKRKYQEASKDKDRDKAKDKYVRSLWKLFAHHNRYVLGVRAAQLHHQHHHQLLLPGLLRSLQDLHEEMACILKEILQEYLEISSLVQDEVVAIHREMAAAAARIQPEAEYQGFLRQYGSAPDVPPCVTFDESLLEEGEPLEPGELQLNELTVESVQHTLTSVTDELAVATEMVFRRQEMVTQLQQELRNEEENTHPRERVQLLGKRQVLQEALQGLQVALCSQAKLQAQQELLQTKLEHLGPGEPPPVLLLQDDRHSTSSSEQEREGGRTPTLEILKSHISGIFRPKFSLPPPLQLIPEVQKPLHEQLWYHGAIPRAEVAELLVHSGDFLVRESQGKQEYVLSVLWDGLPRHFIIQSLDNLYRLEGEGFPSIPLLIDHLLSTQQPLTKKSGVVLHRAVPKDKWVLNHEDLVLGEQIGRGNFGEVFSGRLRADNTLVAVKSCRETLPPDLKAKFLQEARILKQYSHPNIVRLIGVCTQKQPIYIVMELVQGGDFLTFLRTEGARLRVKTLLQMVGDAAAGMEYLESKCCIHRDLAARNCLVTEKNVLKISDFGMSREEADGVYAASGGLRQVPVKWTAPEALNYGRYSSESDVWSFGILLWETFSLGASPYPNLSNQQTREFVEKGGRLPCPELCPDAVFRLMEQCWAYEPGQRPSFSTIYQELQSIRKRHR
# [11] = tested on: MCF7; assay: Antiproliferative activity against human MCF7 cells assessed as reduction in cell viability after 72 hrs by CellTiter-Glo assay; assay type: functional, cell-based; details: MCF7, 72 h; how it was run: as §3
# [12] = molecular target: Testis-specific serine/threonine-protein kinase 1 (Homo sapiens) (UniProt Q9BXA7); assay: Inhibition of 6His-tagged recombinant human full length TSSK1 expressed in baculovirus infected Sf21 cells at 0.3 uM by filter binding assay relative to control; how it was run: as §1
# [13] = Antiproliferative activity against human SK-ES cells assessed as reduction in cell viability after 72 hrs by CellTiter-Glo assay; assay type: functional, cell-based; how it was run: as §3
# [14] = tested on: A673; assay: Antiproliferative activity against human A673 cells assessed as reduction in cell viability after 72 hrs by CellTiter-Glo assay; assay type: functional, cell-based; details: A673, 72 h; how it was run: as §3
# [15] = molecular target: Serine/threonine-protein kinase PAK 6 (Homo sapiens) (UniProt Q9NQU5); assay: Inhibition of N-terminal His6-tagged recombinant human PAK6 (382 to end residues) expressed in Sf21 cells at 3 uM by filter binding assay relative to control
# [16] = molecular target: Proto-oncogene tyrosine-protein kinase receptor Ret (Homo sapiens) (UniProt P07949); assay: Inhibition of N-Terminal GST-tagged recombinant human Ret (658 to end residues) expressed in baculovirus infected Sf21 cells at 0.3 uM by filter binding assay relative to control; how it was run: as §1
# [17] = tested on: NCI-H929; assay: Induction of cell cycle arrest in human NCI-H929 cells assessed as decrease in cells accumulation at S phase at 0.03 to 10 uM incubated for 24 to 48 hrs by propidium iodide staining based flow cytometric analysis; assay type: functional; details: dose 0.03-10 µM, time lower 24.0 hrs, time upper […]
# How it was run: (§4)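 COLO 205, MCF-7 or NCI-H929 cells seeded in 96-well plates overnight at 37°C, then exposed to DMSO or increasing compound concentrations for 24 or 48 h. Fixed and stained with propidium iodide (Vindelov method), then analysed by flow cytometry for sub-G1, G1, S and G2-M fractions. Experiment repeated twice.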
# [18] = tested on: MCF7; assay: Induction of cell cycle arrest in human MCF7 cells assessed as decrease in cells accumulation at S phase at 0.03 to 10 uM incubated for 24 to 48 hrs by propidium iodide staining based flow cytometric analysis; assay type: functional; details: dose 0.03-10 µM, time lower 24.0 hrs, time upper […]; how it was run: as §4
# [19] = molecular target: Epidermal growth factor receptor (Homo sapiens, UniProt P00533); assay: Inhibition of EGFR (unknown origin)
# Chain of Serine/threonine-protein kinase Nek3 (Homo sapiens) (P51956 whole entry): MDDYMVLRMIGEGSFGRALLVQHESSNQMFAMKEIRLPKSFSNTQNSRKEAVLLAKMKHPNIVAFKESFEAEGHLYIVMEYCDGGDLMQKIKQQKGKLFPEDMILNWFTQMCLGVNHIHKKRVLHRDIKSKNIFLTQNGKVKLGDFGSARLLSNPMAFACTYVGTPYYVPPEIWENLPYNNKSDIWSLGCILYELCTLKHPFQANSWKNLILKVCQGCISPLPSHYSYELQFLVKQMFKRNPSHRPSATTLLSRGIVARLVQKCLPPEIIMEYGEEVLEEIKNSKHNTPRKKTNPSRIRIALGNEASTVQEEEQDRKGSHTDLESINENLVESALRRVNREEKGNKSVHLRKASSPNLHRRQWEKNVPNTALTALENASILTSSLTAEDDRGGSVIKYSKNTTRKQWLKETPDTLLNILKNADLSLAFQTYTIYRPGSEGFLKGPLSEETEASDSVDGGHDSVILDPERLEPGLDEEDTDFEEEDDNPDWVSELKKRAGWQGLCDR
compound,measurement,setting,value
CCc1cc(Nc2nccc(-c3c(-c4ccc(OC)c(C(=O)Nc5c(F)cccc5F)c4)nc4ccccn34)n2)c(OC)cc1N1CCC(N2CCN(S(C)(=O)=O)CC2)CC1,inhibition,[1],16%
same,inhibition,[2],inactive
same,inhibition,[3],0%
same,pIC50,[4],< 4.70
same,inhibition,[5],1%
same,inhibition,[6],0%
same,IC50 at 72 h,[7],> 20000 nM
same,pIC50,[8],6.72
same,pIC50,[9],< 5.00
same,pIC50,[10],6.83
same,pIC50,[11],6.86
same,inhibition,[12],10%
same,pIC50,[13],7.21
same,pIC50,[14],< 4.52
same,inhibition,[15],0%
same,inhibition,[16],30%
same,Activity,[17],Active
same,Activity,[18],Active
same,pIC50,[19],< 5.00
